Assay results reported in ChEMBL document CHEMBL3526026, “Function of the blood-brain barrier and restriction of drug delivery to invasive glioma cells: findings in an orthotopic rat xenograft model of glioma” (Drug Metab Dispos, 2013).

Key:
[1] = Ratio of steady state drug level in brain to plasma in MDR1A/B FVB mouse at 0.6 mg/h/kg, ip administered as infusion after 48 hrs by LC-MS/MS analysis; format: ADME, organism-based; conditions: read-out: BPR
Procedure, shortened: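 Male FVB Mdr1a/b−/− mice, 8–10 weeks, n = 4. Erlotinib given by constant i.p. infusion at 0.6 mg/h/kg for 48 h to steady state. Brain and plasma by LC-MS/MS after homogenizing brain in 3 volumes 5% BSA/PBS; brain values corrected for residual vascular blood (plasma space 1.4% of brain). Mean ± S.D.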

[2] = Ratio of steady state drug level in brain to plasma in MDR1A/B/BCRP1 FVB mouse at 0.6 mg/h/kg, ip administered as infusion after 48 hrs by LC-MS/MS analysis; format: ADME, organism-based; conditions: read-out: BPR
Procedure, shortened: (§1)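 Male FVB mice, 8–10 weeks old, n = 4 per genotype. Continuous intraperitoneal infusion for 48 hours to steady state. Plasma obtained by centrifuging blood. Brain homogenized in 3 volumes of ice-cold 5% BSA in PBS. Erlotinib measured by LC-MS/MS with tyrphostin AG1478 internal standard. Brain values corrected for residual vascular blood, taking plasma space as 1.4% of brain. Mean ± S.D.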

[3] = Drug uptake in tumor rim of Rowett rat orthotopically xenografted with human U87 cells at 20 mg/kg/day for 3 days by LC-MS/MS analysis in presence of elacridar; format: ADME, organism-based, U-87MG ATCC; conditions: in vivo, 72 h
Procedure, shortened: (§2)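 U87-EGFR orthotopic rat xenografts (3 weeks' tumor growth) received oral erlotinib in 0.5% methylcellulose daily for 3 days. Elacridar 10 mg/kg was given intravenously via the jugular vein 30 minutes before each erlotinib dose. Sacrifice was 30 minutes after the last dose, followed by saline perfusion. Tumor core, rim and contralateral brain were dissected and analyzed by LC-MS/MS; n = 4 per group, mean ± S.D.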

[4] = system: Brain; assay: Drug uptake in brain of Rowett rat orthotopically xenografted with human U87 cells at 20 mg/kg/day for 3 days by LC-MS/MS analysis in presence of elacridar; format: ADME, organism-based, U-87MG ATCC; conditions: in vivo, 72 h; procedure, shortened: as §2
[5] = Drug uptake in tumor core of Rowett rat orthotopically xenografted with human U87 cells at 20 mg/kg/day, po for 5 days by LC-MS/MS analysis; format: ADME, organism-based, U-87MG ATCC; set-up: route oral; conditions: read-out: Drug uptake
Procedure, shortened: (§3)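 Rats received intracerebral U87 cells overexpressing wild-type EGFR (2.5 × 10^5 cells, right frontal, stereotaxic); tumors grew for 3 weeks. Erlotinib in 0.5% methylcellulose was given by oral gavage daily for 5 days. Sacrifice was 30 minutes after the last dose, with saline cardiac perfusion in the perfused group. Tissue was visually split into tumor core, adjacent rim and contralateral hemisphere. LC-MS/MS; n = 6.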

[6] = Drug uptake in tumor rim of Rowett rat orthotopically xenografted with human U87 cells at 20 mg/kg/day, po for 5 days by LC-MS/MS analysis; format: ADME, organism-based, U-87MG ATCC; set-up: route oral; conditions: read-out: Drug uptake; procedure, shortened: as §3
[7] = Drug uptake in brain of Rowett rat orthotopically xenografted with human U87 cells at 20 mg/kg/day, po for 5 days by LC-MS/MS analysis; format: ADME, organism-based, U-87MG ATCC; set-up: route oral; conditions: read-out: Drug uptake; procedure, shortened: as §3
[8] = system: Nucleic Acid; assay: Ratio of drug level in tumor core to tumor rim in Rowett rat orthotopically xenografted with human U87 cells at 20 mg/kg/day, po for 5 days by LC-MS/MS analysis; format: ADME, organism-based, U-87MG ATCC; set-up: route oral; conditions: in vivo, 120 h
Procedure, shortened: (§4)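 U87 cells (wild-type EGFR-transfected) inoculated into right frontal brain of anesthetized rats, 2.5 × 10^5 cells; tumor grown 3 weeks. Erlotinib 20 mg/kg/day in 0.5% methylcellulose by oral gavage for 5 days; sacrifice 30 min after last dose, with or without cardiac saline perfusion; tissue visually dissected into tumor core, rim, contralateral hemisphere; LC-MS/MS; n = 6 per group.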

[9] = system: Nucleic Acid; assay: Ratio of drug level in tumor core to brain contralateral hemisphere in Rowett rat orthotopically xenografted with human U87 cells at 20 mg/kg/day, po for 5 days by LC-MS/MS analysis; format: ADME, organism-based, U-87MG ATCC; set-up: route oral; conditions: in vivo, 120 h; procedure, shortened: as §4
[10] = Ratio of drug level in tumor core to plasma in Rowett rat orthotopically xenografted with human U87 cells at 20 mg/kg/day, po for 5 days by LC-MS/MS analysis; format: ADME, organism-based, U-87MG ATCC; set-up: route oral; procedure, shortened: as §3
[11] = Half life in mouse; format: ADME, organism-based; conditions: in vivo
[12] = Drug uptake at steady state in wild-type FVB mouse brain at 0.6 mg/h/kg, ip administered as infusion after 48 hrs by LC-MS/MS analysis; format: ADME, organism-based; conditions: read-out: Drug uptake; procedure, shortened: as §1
[13] = Plasma concentration at steady state in wild-type FVB mouse at 0.6 mg/h/kg, ip administered as infusion after 48 hrs by LC-MS/MS analysis; format: ADME, organism-based; conditions: read-out: Cpss; procedure, shortened: as §1
[14] = Plasma concentration at steady state in BCRP1 knock-out FVB mouse at 0.6 mg/h/kg, ip administered as infusion after 48 hrs by LC-MS/MS analysis; format: ADME, organism-based; conditions: read-out: Cpss; procedure, shortened: as §1
[15] = Plasma concentration at steady state in MDR1A/B knock-out FVB mouse at 0.6 mg/h/kg, ip administered as infusion after 48 hrs by LC-MS/MS analysis; format: ADME, organism-based; conditions: read-out: Cpss; procedure, shortened: as §1
[16] = Plasma concentration at steady state in MDR1A/B/BCRP1 knock-out FVB mouse at 0.6 mg/h/kg, ip administered as infusion after 48 hrs by LC-MS/MS analysis; format: ADME, organism-based; conditions: read-out: Cpss; procedure, shortened: as §1
[17] = Drug uptake at steady state in BCRP1 knock-out FVB mouse brain at 0.6 mg/h/kg, ip administered as infusion after 48 hrs by LC-MS/MS analysis; format: ADME, organism-based; conditions: read-out: Drug uptake; procedure, shortened: as §1
[18] = Drug uptake at steady state in MDR1A/B knock-out FVB mouse brain at 0.6 mg/h/kg, ip administered as infusion after 48 hrs by LC-MS/MS analysis; format: ADME, organism-based; conditions: read-out: Drug uptake; procedure, shortened: as §1
[19] = Drug uptake at steady state in MDR1A/B/BCRP1 knock-out FVB mouse brain at 0.6 mg/h/kg, ip administered as infusion after 48 hrs by LC-MS/MS analysis; format: ADME, organism-based; conditions: read-out: Drug uptake; procedure, shortened: as §1
[20] = Ratio of steady state drug level in brain to plasma in wild-type FVB mouse at 0.6 mg/h/kg, ip administered as infusion after 48 hrs by LC-MS/MS analysis; format: ADME, organism-based; conditions: read-out: BPR; procedure, shortened: as §1
[21] = Ratio of steady state drug level in brain to plasma in BCRP1 FVB mouse at 0.6 mg/h/kg, ip administered as infusion after 48 hrs by LC-MS/MS analysis; format: ADME, organism-based; conditions: read-out: BPR; procedure, shortened: as §1
[22] = Ratio of drug level in tumor rim to plasma in Rowett rat orthotopically xenografted with human U87 cells at 20 mg/kg/day, po for 5 days by LC-MS/MS analysis; format: ADME, organism-based, U-87MG ATCC; set-up: route oral; procedure, shortened: as §3
[23] = Ratio of drug level in brain contralateral hemisphere to plasma in Rowett rat orthotopically xenografted with human U87 cells at 20 mg/kg/day, po for 5 days by LC-MS/MS analysis; format: ADME, organism-based, U-87MG ATCC; set-up: route oral; conditions: read-out: BPR; procedure, shortened: as §4
[24] = Ratio of drug level in tumor core to plasma in Rowett rat orthotopically xenografted with human U87 cells at 20 mg/kg/day for 3 days by LC-MS/MS analysis in presence of elacridar; format: ADME, organism-based, U-87MG ATCC; conditions: with elacridar (dose not stated)
Procedure, shortened: (§5)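 U87 cells (wild-type EGFR-transfected) inoculated into right frontal brain of anesthetized rats, 2.5 × 10^5 cells; tumor grown 3 weeks. Erlotinib 20 mg/kg/day in 0.5% methylcellulose by gavage for 3 days; elacridar 10 mg/kg i.v. into jugular vein 30 min before each dose. Sacrifice 30 min after last dose, saline perfusion, brain dissected into tumor core, rim, contralateral hemisphere; plasma and homogenate by LC-MS/MS; n = 4 per group.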

[25] = Drug uptake in tumor core of Rowett rat orthotopically xenografted with human U87 cells at 20 mg/kg/day for 3 days by LC-MS/MS analysis in presence of elacridar; format: ADME, organism-based, U-87MG ATCC; conditions: in vivo, 72 h; procedure, shortened: as §2
[26] = Ratio of drug level in tumor rim to plasma in Rowett rat orthotopically xenografted with human U87 cells at 20 mg/kg/day for 3 days by LC-MS/MS analysis in presence of elacridar; format: ADME, organism-based, U-87MG ATCC; conditions: with elacridar (dose not stated); procedure, shortened: as §5
[27] = Ratio of drug level in brain contralateral hemisphere to plasma in Rowett rat orthotopically xenografted with human U87 cells at 20 mg/kg/day for 3 days by LC-MS/MS analysis in presence of elacridar; format: ADME, organism-based, U-87MG ATCC; conditions: with elacridar (dose not stated), read-out: BPR; procedure, shortened: as §5
[28] = Drug uptake in tumor core of Rowett rat orthotopically xenografted with human U87 cells at 20 mg/kg/day for 3 days by LC-MS/MS analysis in presence of elacridar relative to elacridar non-treated control; format: ADME, organism-based, U-87MG ATCC; conditions: in vivo, 72 h; procedure, shortened: as §5
[29] = Drug uptake in tumor rim of Rowett rat orthotopically xenografted with human U87 cells at 20 mg/kg/day for 3 days by LC-MS/MS analysis in presence of elacridar relative to elacridar non-treated control; format: ADME, organism-based, U-87MG ATCC; conditions: in vivo, 72 h; procedure, shortened: as §5
[30] = system: Brain; assay: Drug uptake in brain of Rowett rat orthotopically xenografted with human U87 cells at 20 mg/kg/day for 3 days by LC-MS/MS analysis in presence of elacridar relative to elacridar non-treated control; format: ADME, organism-based, U-87MG ATCC; conditions: in vivo, 72 h; procedure, shortened: as §5

## C#Cc1cccc(Nc2ncnc3cc(OCCOC)c(OCCOC)cc23)c1.Cl [ERLOTINIB HYDROCHLORIDE]
[1]
  Kp at 48 h: 0.09
[2]
  Kp at 48 h: 0.62
[3]
  Drug uptake: Active
[4]
  Drug uptake: Active
[5]
  concentration at 120 h: 1830 ng/g
[6]
  concentration at 120 h: 390 ng/g
[7]
  concentration at 120 h: 370 ng/g
[8]
  Ratio: 4.7
[9]
  Ratio: 5
[10]
  Kp at 120 h: 0.51
[11]
  half-life: 1 h
[12]
  concentration at 48 h: 4.3 ng/g
[13]
  concentration at 48 h: 72 ng/mL
[14]
  concentration at 48 h: 71 ng/mL
[15]
  concentration at 48 h: 81 ng/mL
[16]
  concentration at 48 h: 99 ng/mL
[17]
  concentration at 48 h: 4.9 ng/g
[18]
  concentration at 48 h: 12 ng/g
[19]
  concentration at 48 h: 34 ng/g
[20]
  Kp at 48 h: 0.02
[21]
  Kp at 48 h: 0.07
[22]
  Kp at 120 h: 0.1
[23]
  Kp at 120 h: 0.09
[24]
  Kp at 72 h: 1
[25]
  Drug uptake: Active
[26]
  Kp at 72 h: 1
[27]
  Kp at 72 h: 1
[28]
  fold change (FC): 4
[29]
  fold change (FC): 12
[30]
  fold change (FC): 12
